Reference: ChEMBL document CHEMBL4513216, “Probing the Open Global Health Chemical Diversity Library for Multistage-Active Starting Points for Next-Generation Antimalarials” (ACS Infect Dis, 2020)

Test: Toxicity liver stage against HepG2, at 10uM
Type: cell-based
Design: test concentration 10 uM, cell line HepG2-A16-CD81EGFP
Details: human, HepG2-A16-CD81EGFP cells; read-out: INHIBITION
Outline: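 Uninfected HepG2-A16-CD81EGFP cells, 3 × 10^3 per well, 1536-well, plated on prespotted compound at 10 μM final, parasite-free screening media added to match infected plates; puromycin 10 μM positive, DMSO 0.5% negative; run in parallel with 48 h PbLuc assay at 37 °C, 5% CO2; viability by CellTiter-Glo luminescence, normalized to controls.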

Row | Structure (SMILES) | cytotoxicity at 10 µM [%]
1 | CNc1cc(-c2cc(OC)c(OC)c(OC)c2)ncn1 | -11.8
2 | CC(c1ncc(-c2ccccc2)o1)N1CCN(C(=O)N(C)C)CC1 (stereo not given) | -12.1
3 | CC1CN(C(=O)c2cccc(OCc3cscn3)c2)CCO1 (stereo not given) | -9.86
4 | Cc1ccsc1C(Cc1ccccc1)NC(=O)CNC(=O)C1CC1 (stereo not given) | 11.6
5 | CN(C)CC1CN(Cc2csc(C3CCCC3)n2)CCO1 (stereo not given) | -7.32
6 | CC(=O)NC(CC(=O)Nc1ccc(C)cn1)c1ccccc1 (stereo not given) | -12.5
7 | COCc1noc(CN2CCCCC2CCc2cccs2)n1 (stereo not given) | 0.642
8 | COCCO[C@@H]1CCN(C(=O)c2ccnnc2)[C@H]1Cc1cnn(C)c1 | 7.6
9 | Cc1cn2cc(C(=O)NC3CCCN(c4ncccn4)C3)ccc2n1 (stereo not given) | 12.1
10 | NC(=O)N1CCCC(C(=O)NCCOc2ccc(F)cc2F)C1 (stereo not given) | 3.26
11 | OCCn1nccc1C1CCN(CCOc2ccccc2F)CC1 | -5.25
12 | CC(C)NC(=O)NCC(Cc1ccc(F)cc1)C(N)=O (stereo not given) | 12.8
13 | CC(=O)Nc1ncc(S(=O)(=O)Nc2ccc3c(c2)OCCO3)s1 | 2.93
14 | O=C1NCCN1C1CCN(Cc2nc(-c3ccc(F)cc3)no2)CC1 | 44.1
15 | COc1cccc(-n2cc(CN(C)Cc3ccnc(C(C)C)n3)cn2)c1 | -1.29
16 | CCCc1n[nH]c(C2CN(C(=O)c3cccc4cn[nH]c34)CCO2)n1 (stereo not given) | -4.81
17 | O=C(c1ccc(C2CCNC2)cc1)N1CCC(N2CCC(O)CC2)CC1 (stereo not given) | -7.62
18 | Cc1nc(CN2C(=O)CC[C@@H]3[C@H]2CCN3C(=O)c2ccc[nH]2)cs1 | -77.3
19 | CS(=O)(=O)N[C@@H]1CN(Cc2ccc3ccccc3c2)C[C@H]1O | -2.92
20 | CCS(=O)(=O)N1CCc2c(cnc(-c3cccnc3)c2C(=O)O)C1 | 2.66
21 | CCCC1CCCN(C(=O)CNC(=O)c2ccoc2C)CC1 (stereo not given) | 4
22 | O=C1CC(C(=O)N2CCc3sccc3C2)CN1Cc1cccnc1 (stereo not given) | -1.18
23 | Cc1ccc(C(=O)N2CCC3(CC2)CC(N2CCCC2)C3)cc1 | -0.77
24 | CC1CCN(C(=O)C2CCCN(C(=O)Nc3ccccn3)C2)CC1 (stereo not given) | -2.98
25 | COc1ccc(N(CCC(N)=O)C(=O)CSc2ccc(Cl)cc2)cc1 | -4.37
26 | CCNC(=O)N1CC(c2nc(Cc3ccccc3)no2)C1 | -2.98
27 | O=C(Cc1c[nH]c(=O)[nH]c1=O)N1CCCCC1CCc1cccc(O)c1 (stereo not given) | 14.5
28 | c1nc(-c2nc(C3CCOC3)no2)cs1 (stereo not given) | 6.18

Row | Structure (SMILES) | cytotoxicity at 10 µM [%]
29 | CC(C)(C)c1noc(CN2CCCN(Cc3cccs3)CC2)n1 | -8.8
30 | CC(=O)N1CCCC1C(=O)NCCOc1c(C)cccc1C (stereo not given) | -24.1
31 | Cc1cc2nc(CO[C@H]3CN(C)C[C@H]3F)[nH]c2cc1C | 2.78
32 | NC(=O)c1cc(C2CCCN(CCOCC3CC3)C2)n[nH]1 (stereo not given) | -11.5
33 | CCCC(NC(=O)c1ccc(OC)cc1F)c1nnn[nH]1 (stereo not given) | -7.61
34 | CC(C)N(Cc1ccc(C(F)(F)F)nc1)Cc1cnn(C)c1 | 1.36
35 | O=C(N1CCCC1)N1CCC2(CC1)C(=O)N(CC1CC1)c1ccccc12 | 7.15
36 | COc1ccc(C)cc1CCNS(=O)(=O)c1ccc2c(c1)CCC(=O)N2 | -45.5
37 | CN(C)CCNC(=O)[C@H]1C[C@H]2CN(C(=O)NCc3ccccc3)C[C@@H]1O2 | 1.96
38 | CC(C)(C)c1noc(CN2CCCC(CNS(N)(=O)=O)C2)n1 (stereo not given) | 1.3
39 | Cc1cc(C)n(CC2CCN(CC(O)CN3CCOCC3)CC2)n1 (stereo not given) | -7.35
40 | C[C@@H](O)CNC(=O)CCc1nc2cccnc2[nH]1 | -6.9
41 | COc1c(Br)cc(Br)cc1CNC(C)Cn1cccn1 (stereo not given) | 3.64
42 | CN(C1CCN(C(=O)NCCc2ccc(F)cc2F)CC1)S(C)(=O)=O | 12.3
43 | CC(C)N(CC(N)=O)CC(=O)NCCc1c(F)cccc1F | -4.97
44 | COCc1cc(NCc2ccccc2OC)ncn1 | 7.69
45 | CCn1c(C2CCCN(Cc3nccn3CCOC)C2)nn(C)c1=O (stereo not given) | 7.3
46 | CN(C)Cc1ccc(C2CCCCN2C(=O)c2cc(C3CC3)n[nH]2)cc1 (stereo not given) | -9.09
47 | O=C(Nc1nccs1)NC1CCN(CC2CCCC2)CC1 | -8.07
48 | CC(C)c1cc(C(=O)N2CCC3(CC2)c2ccccc2[C@@H](N)[C@@H]3O)cs1 | -7.34
49 | Cc1cc(C)cc(NC(=O)Cc2c(C)nc3c(c2C)c(=O)[nH]n3C)c1 | 10.6
50 | COc1ccc(C(NC(=O)NCc2nnc3n2CCC3)C2CC2)cc1 (stereo not given) | 11.7
51 | CCN(CC)CCn1cc(NC2CCSCC2)cn1 | 2.5
52 | Cc1cc(CS(=O)(=O)CC(=O)N2c3ccccc3CC2C)no1 (stereo not given) | -0.284
53 | CC1c2ncc(Cn3cccn3)n2CCN1c1ncccn1 (stereo not given) | -108
54 | COc1cccc(CC(C)NCC(=O)Nc2ccccc2C)c1 (stereo not given) | -1.62
55 | CC(C)(C)c1cc(=O)n2c(n1)SCC(C(=O)NCc1ccco1)C2 (stereo not given) | -15.1
